# Data: publication PMC10363772 (RSC Advances, 2023)
# Tests used:
# [1] = DPPH free radical scavenging assay; settings: at 75 μg mL^−1
# Method in brief: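 Test samples were mixed with 3.0 mL of 0.1 mM DPPH in methanol, shaken vigorously, and held 30 min at room temperature in the dark. Absorbance was read at 515 nm and % scavenging calculated. BHT was the positive control and methanol the negative control.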
# [2] = test system: rat intestinal α-glucosidase; assay: α-Glucosidase inhibition assay; assay type: biochemical; settings: for α-glucosidase inhibition: at 100 μg mL^−1
# [3] = Solubility studies of nano-curcumin in water; assay type: physicochemical; settings: deionized water
# Method in brief: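 Each test sample was stirred in 30 mL deionized water at room temperature for 24 h to make a saturated solution. Undissolved particles were removed by centrifugation, and the liquid was filtered through a PTFE membrane. The filtrate was diluted with an equal volume of deionized water, and dissolved curcumin was quantified by UV/Vis absorbance at 422 nm.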
# β-glucosidase = assay: β-Glucosidase inhibition assay; assay type: biochemical; settings: for β-glucosidase inhibition: at 100 μg mL^−1
# α-amylase = molecular target: T1, α-amylase (Sus scrofa, UniProt P00690); assay: α-Amylase inhibitory assay; assay type: biochemical; settings: at 100 μg mL^−1
# T1 sequence (P00690 16-511): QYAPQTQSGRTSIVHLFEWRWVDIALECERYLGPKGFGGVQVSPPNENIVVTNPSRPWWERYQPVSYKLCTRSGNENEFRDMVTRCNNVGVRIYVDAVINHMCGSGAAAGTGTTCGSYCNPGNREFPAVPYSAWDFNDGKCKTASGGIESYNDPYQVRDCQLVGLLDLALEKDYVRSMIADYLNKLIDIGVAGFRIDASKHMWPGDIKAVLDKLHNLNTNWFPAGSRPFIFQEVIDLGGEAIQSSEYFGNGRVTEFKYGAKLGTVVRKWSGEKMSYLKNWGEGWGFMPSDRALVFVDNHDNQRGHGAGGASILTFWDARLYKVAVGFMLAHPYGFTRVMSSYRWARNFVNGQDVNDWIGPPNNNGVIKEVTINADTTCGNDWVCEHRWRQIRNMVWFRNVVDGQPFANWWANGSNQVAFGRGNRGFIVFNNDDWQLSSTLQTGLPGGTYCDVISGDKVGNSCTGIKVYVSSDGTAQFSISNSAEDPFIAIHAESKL
Compound,DPPH free radical scavenging activity [1],α-glucosidase inhibition [2],solubility at 24 h [3],"solubility thermodynamic at 24 h ([3]; water, thermodynamic from solid)","IC50, mean ± SD, β-Glucosidase (β-glucosidase)",β-glucosidase inhibition (β-glucosidase),"IC50, mean ± SD, α-Glucosidase [2]",α-amylase inhibition (α-amylase)
"Cc1cc(C(C)(C)C)c(O)c(C(C)(C)C)c1 [BHT, Butylated hydroxytoluene]",50.48 ± 1.11%,–,–,–,–,–,–,–
"COc1cc(/C=C/C(=O)CC(=O)/C=C/c2ccc(O)c(OC)c2)ccc1O [Curcumin, diferuloylmethane]",45.63 ± 0.78%,47.87 ± 0.31%,0.98 µg/mL,2.68 µM,51.92 ± 0.14 µg/mL,50.38 ± 0.11%,–,–
"C[C@H]1O[C@H](O[C@H]2[C@H](O)[C@@H](O)[C@@H](O[C@H]3[C@H](O)[C@@H](O)C(O)O[C@@H]3CO)O[C@@H]2CO)[C@H](O)[C@@H](O)[C@@H]1N[C@H]1C=C(CO)[C@@H](O)[C@H](O)[C@H]1O (stereo partly drawn) [Acarbose, acarbose]",–,66.04 ± 0.18%,–,–,45.55 ± 0.21 µg/mL,66.05 ± 0.47%,45.76 ± 0.13 µg/mL,68.74 ± 0.28%
